Assay results: ChEMBL document CHEMBL2057150, “The synthesis and SAR of calcitonin gene-related peptide (CGRP) receptor antagonists derived from tyrosine surrogates. Part 1” (Bioorg Med Chem Lett, 2012)
Active and inactive are the calls of the source. The calls are words filed in the database; no cut-off is given here.

Columns and labels:
[1] = Cardiovascular toxicity in human coronary arteries assessed as induction of vasoconstriction after 30 mins relative to serotonin; parameters: species or system Coronary artery
In short: (§1)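 Ex vivo human arteries in tissue baths; test agent applied up to 10 µM and contraction recorded. Serotonin (10 µM) added to each bath at session end as the reference for maximal vessel contractility; contraction expressed as percent of serotonin maximum.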

[2] = Cardiovascular toxicity in human coronary arteries assessed as induction of vasoconstriction after 30 mins; parameters: species or system Coronary artery; settings: for Activity: 0.5 h; for EC50 at 30 min: human coronary arteries; in short: as §1
Cytochrome P450 3A4 [3] = molecular target: T1, Cytochrome P450 3A4 (Homo sapiens, UniProt P08684); test: Inhibition of human recombinant CYP3A4 expressed in baculo-virus infected insect microsomes using benzyloxyresorufin as substrate after 45 mins by fluorescence detection assay; assay type: ADME, Microsome
T1 sequence (P08684 whole entry): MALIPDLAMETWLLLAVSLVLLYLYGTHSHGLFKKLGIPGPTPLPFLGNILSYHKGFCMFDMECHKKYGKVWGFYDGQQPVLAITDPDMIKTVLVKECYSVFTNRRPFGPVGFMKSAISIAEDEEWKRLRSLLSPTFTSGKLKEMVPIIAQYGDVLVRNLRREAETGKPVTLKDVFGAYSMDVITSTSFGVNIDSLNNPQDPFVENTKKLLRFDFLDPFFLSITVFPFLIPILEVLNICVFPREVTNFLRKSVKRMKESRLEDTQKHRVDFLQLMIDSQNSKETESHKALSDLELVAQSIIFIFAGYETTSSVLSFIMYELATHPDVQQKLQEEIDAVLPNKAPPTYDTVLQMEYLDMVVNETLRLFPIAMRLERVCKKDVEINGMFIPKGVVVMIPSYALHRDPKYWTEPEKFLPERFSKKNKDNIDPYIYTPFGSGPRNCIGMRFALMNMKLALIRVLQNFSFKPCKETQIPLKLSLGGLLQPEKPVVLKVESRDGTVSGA

[4] = molecular target: Calcitonin gene-related peptide type 1 receptor (Homo sapiens, UniProt O60894+Q16602); test: Displacement of [125I]CGRP from CGRP receptor in human SK-N-MC cell membrane after 2 hrs; assay type: cell membranes
Sequence of Calcitonin gene-related peptide type 1 receptor (Q16602 whole entry, one chain of several): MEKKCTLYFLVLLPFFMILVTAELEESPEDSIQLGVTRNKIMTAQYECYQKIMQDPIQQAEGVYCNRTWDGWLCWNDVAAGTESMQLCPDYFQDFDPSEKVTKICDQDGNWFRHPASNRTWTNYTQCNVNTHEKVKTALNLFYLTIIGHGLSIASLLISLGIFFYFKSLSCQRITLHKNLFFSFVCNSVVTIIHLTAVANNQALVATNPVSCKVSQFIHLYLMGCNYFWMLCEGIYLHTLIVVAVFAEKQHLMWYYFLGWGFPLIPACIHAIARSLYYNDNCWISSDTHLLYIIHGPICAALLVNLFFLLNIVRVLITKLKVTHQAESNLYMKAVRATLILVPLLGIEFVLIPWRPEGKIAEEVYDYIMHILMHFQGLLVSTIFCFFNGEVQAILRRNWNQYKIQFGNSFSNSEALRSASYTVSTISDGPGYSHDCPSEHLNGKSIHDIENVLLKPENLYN

[5] = Cardiovascular toxicity in human coronary arteries assessed as induction of vasoconstriction up to 10 uM after 30 mins; parameters: species or system Coronary artery; settings: 0.5 h; in short: as §1
Callithrix jacchus [6] = test: Antimigraine activity in sc dosed marmosets assessed as inhibition of CGRP-induced increase in facial blood flow administered 30 mins post CGRP-challenge measured up to 105 mins by laser doppler flowmetry; assay type: functional, organism-based
In short: (§2)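 Anesthetized marmosets; facial blood flow raised by iv hαCGRP (10 µg/kg) at 45 min intervals (-30, 15, 60, 105 min). Antagonist given sc at 0 min (dose range 0.3–1 mg/kg). CGRP-induced changes in facial blood flow read by laser Doppler flowmetry.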

Cytochrome P450 3A4 [7] = molecular target: T1, Cytochrome P450 3A4; test: Inhibition of human recombinant CYP3A4 expressed in baculo-virus infected insect microsomes using 7-benzyloxy-4-trifluoromethylcoumarin as substrate after 20 mins by fluorescence detection assay; assay type: ADME, Microsome
Callithrix jacchus [8] = test: Antimigraine activity in marmosets assessed as inhibition of CGRP-induced increase in facial blood flow at 1 mg/kg, sc administered 30 mins post CGRP-challenge measured up to 105 mins by laser doppler flowmetry; assay type: functional, organism-based; parameters: dose 1 mg/kg; in short: as §2

Compound	IC50 (Cytochrome P450 3A4 [3]) [µM]	Ki [4] [µM]	also measured
CN(C)CCc1c[nH]c2ccc(C[C@H]3COC(=O)N3)cc12 [ZOLMITRIPTAN]			Emax at 0.5 h [1]: 39%; Activity [2]: Dose-dependent effect; EC50 at 30 min [2]: 0.04 µM
O=C(N[C@H](Cc1ccc(-c2ccccc2)cc1)C(=O)N1CCC(N2CCCCC2)CC1)N1CCC(n2c(=O)[nH]c3ccccc32)CC1	1.3	0.25	
COc1ccc(C[C@@H](NC(=O)N2CCC(n3c(=O)[nH]c4ccccc43)CC2)C(=O)N2CCC(N3CCCCC3)CC2)cc1		1.4	
O=C(O)CC[C@@H](NC(=O)N1CCC(n2c(=O)[nH]c3ccccc32)CC1)C(=O)N1CCC(N2CCCCC2)CC1		> 1	
CNS(=O)(=O)Cc1ccc2[nH]cc(CCN(C)C)c2c1			Emax at 0.5 h [1]: 48%; Activity [2]: Dose-dependent effect; EC50 at 30 min [2]: 0.12 µM
O=C1Cc2cc(C[C@@H](NC(=O)N3CCC(N4Cc5ccccc5NC4=O)CC3)C(=O)N3CCC(N4CCCCC4)CC3)ccc2N1	11	0.00065	
O=C(N[C@H](Cc1ccc2nn[nH]c2c1)C(=O)N1CCC(N2CCCCC2)CC1)N1CCC(N2Cc3ccccc3NC2=O)CC1	23	0.00055	
CC(=O)Nc1ccc(C[C@@H](NC(=O)N2CCC(n3c(=O)[nH]c4ccccc43)CC2)C(=O)N2CCC(N3CCCCC3)CC2)cc1		1.9	
O=C(N[C@H](CCc1ccc(O)cc1)C(=O)N1CCC(N2CCCCC2)CC1)N1CCC(n2c(=O)[nH]c3ccccc32)CC1		2.1	
NC(=O)CC[C@@H](NC(=O)N1CCC(n2c(=O)[nH]c3ccccc32)CC1)C(=O)N1CCC(N2CCCCC2)CC1		> 1	
O=C(N[C@H](Cc1ccc2[nH]c(=O)oc2c1)C(=O)N1CCC(N2CCCCC2)CC1)N1CCC(N2Cc3ccccc3NC2=O)CC1	30	0.00027	
O=C(N[C@H](Cc1ccc2[nH]ncc2c1)C(=O)N1CCC(N2CCCCC2)CC1)N1CCC(N2Cc3ccccc3NC2=O)CC1			Activity [5]: Non-toxic; inhibition (Callithrix jacchus [6]): Dose-dependent effect
O=C(N[C@H](Cc1cc(Br)c(O)c(Br)c1)C(=O)N1CCC(N2CCCCC2)CC1)N1CCC(n2c(=O)[nH]c3ccccc32)CC1	2.4	0.00065	
CC(C)C[C@@H](NC(=O)N1CCC(n2c(=O)[nH]c3ccccc32)CC1)C(=O)N1CCC(N2CCCCC2)CC1	16	2.4	
O=C(N[C@@H](Cc1cc(Br)c(O)c(Br)c1)C(=O)N1CCC(N2CCCCC2)CC1)N1CCC(n2c(=O)[nH]c3ccccc32)CC1		> 1	
Cc1nc2cc(C[C@@H](NC(=O)N3CCC(N4Cc5ccccc5NC4=O)CC3)C(=O)N3CCC(N4CCCCC4)CC3)ccc2[nH]1		0.028	
O=C(N[C@@H](Cc1ccc2[nH]ncc2c1)C(=O)N1CCC(N2CCCCC2)CC1)N1CCC(N2Cc3ccccc3NC2=O)CC1	7.3		inhibition (Callithrix jacchus [8]): inactive

Second part, led by results:

IC50 (Cytochrome P450 3A4 [3]) [µM]	Ki [4] [µM]	Compound	also measured
> 40	0.084	O=C(N[C@H](Cc1c[nH]c2ccccc12)C(=O)N1CCC(N2CCCCC2)CC1)N1CCC(n2c(=O)[nH]c3ccccc32)CC1	
2.5	0.032	O=C(NC(Cc1ccc2[nH]ccc2c1)C(=O)N1CCC(N2CCCCC2)CC1)N1CCC(n2c(=O)[nH]c3ccccc32)CC1 (racemic)	
> 40	0.0025	O=C(N[C@H](Cc1ccc(O)cc1)C(=O)N1CCC(N2CCCCC2)CC1)N1CCC(n2c(=O)[nH]c3ccccc32)CC1	
0.1	0.016	Cn1cc(C[C@@H](NC(=O)N2CCC(n3c(=O)[nH]c4ccccc43)CC2)C(=O)N2CCC(N3CCCCC3)CC2)c2ccccc21	
0.03	0.23	O=C(N[C@H](Cc1ccc2ccccc2c1)C(=O)N1CCC(N2CCCCC2)CC1)N1CCC(n2c(=O)[nH]c3ccccc32)CC1	
0.03	0.0072	O=C(N[C@H](Cc1cccc2ccccc12)C(=O)N1CCC(N2CCCCC2)CC1)N1CCC(n2c(=O)[nH]c3ccccc32)CC1	
17	0.068	O=C(NC(Cc1ccc2[nH]ncc2c1)C(=O)N1CCC(N2CCCCC2)CC1)N1CCC(n2c(=O)[nH]c3ccccc32)CC1 (racemic)	Activity [5]: Non-toxic
0.084	0.00055	O=C(N[C@H](Cc1csc2ccccc12)C(=O)N1CCC(N2CCCCC2)CC1)N1CCC(n2c(=O)[nH]c3ccccc32)CC1	IC50 (Cytochrome P450 3A4 [7]): 0.87 µM
	0.75	Nc1ccc(C[C@@H](NC(=O)N2CCC(n3c(=O)[nH]c4ccccc43)CC2)C(=O)N2CCC(N3CCCCC3)CC2)cc1	
	> 1	O=C(N[C@@H](C(=O)N1CCC(N2CCCCC2)CC1)c1ccccc1)N1CCC(n2c(=O)[nH]c3ccccc32)CC1	
	> 1	O=C(N[C@H](CCc1ccccc1)C(=O)N1CCC(N2CCCCC2)CC1)N1CCC(n2c(=O)[nH]c3ccccc32)CC1	
	0.3	O=C(N[C@H](Cc1ccccc1)C(=O)N1CCC(N2CCCCC2)CC1)N1CCC(n2c(=O)[nH]c3ccccc32)CC1	
